Experimental data from different studies.
CSNK1D: Casein kinase I isoform delta (CSNK1D, Homo sapiens, UniProt P48730)
FLT3 F691L: Receptor-type tyrosine-protein kinase FLT3 (FLT3, Homo sapiens, UniProt P36888, F691L)
PLCD1: 1-phosphatidylinositol 4,5-bisphosphate phosphodiesterase delta-1 (PLCD1, Homo sapiens, UniProt P51178)
FLT3 ITD: Receptor-type tyrosine-protein kinase FLT3 (FLT3, Homo sapiens, UniProt P36888, ITD)
HTR2C: 5-hydroxytryptamine receptor 2C (HTR2C, Homo sapiens, UniProt P28335)
FLT3: Receptor-type tyrosine-protein kinase FLT3 (FLT3, Homo sapiens, UniProt P36888)

| Structure (SMILES) | target | effect on | mode | method | notes | measurement | value |
| --- | --- | --- | --- | --- | --- | --- | --- |
| Oc1ccc(C2CNCCN2)cc1 (stereo not drawn) | CSNK1D | binding |  | SPR |  | Kd | > 50 µM |
| Cc1n[nH]c2ccc3nc(-c4ccc(C(=O)NCCN(C)C)cc4F)c4c(c3c12)CCCC4 | FLT3 F691L | enzyme activity | inhibitor |  |  | IC50 | 0.072 µM |
| CCOc1ccc(-c2cc(C(=O)O)c(-c3ccc(Cl)cc3)o2)cc1 | PLCD1 | ligand displacement |  | FP |  | Ki | > 100 µM |
| CN(C)C(=O)c1cc2cnc(Nc3ccc(C(=O)NCCCCCCOc4cccc5c4C(=O)N(C4CCC(=O)NC4=O)C5=O)cc3)nc2n1C1CCCC1 (stereo not drawn) | Ephrin type-B receptor 6 (EPHB6, Homo sapiens, UniProt O15197) | binding |  | competition with immobilised ligand |  | Kd | < 0.2 µM |
| CCOc1ccc(C(=O)CC(SCc2ccc(Cl)cc2)C(=O)O)cc1OCC (stereo not drawn) | PLCD1 | ligand displacement |  | FP |  | Ki | > 1000 µM |
| N#Cc1ccccc1C#CCO | CSNK1D | binding |  | SPR |  | Kd | > 50 µM |
| O=C(NCCN1CCCCC1)c1ccc(-c2nc3ccc4[nH]ncc4c3c3c2CCCC3)cc1 | FLT3 ITD | enzyme activity | inhibitor |  |  | IC50 | 0.741 µM |
| c1ccc(-c2oc3ncnc(NCCCN4CCOCC4)c3c2-c2ccccc2)cc1 | CSNK1D | binding |  | SPR |  | Kd | > 50 µM |
| O=C(NCC1CC1)c1ccc(-c2nc3ccc4[nH]ncc4c3c3c2CCCC3)cc1 | FLT3 ITD | enzyme activity | inhibitor |  |  | IC50 | > 1 µM |
| CCOc1ccc(C(=O)CC(SCc2ccccc2Br)C(=O)O)cc1 (stereo not drawn) | PLCD1 | ligand displacement |  | FP |  | Ki | > 1000 µM |
| c1ccc(CNCc2ccc(CN3CCCNCCNCCCNCC3)cc2)nc1 | CSNK1D | binding |  | SPR |  | Kd | > 50 µM |
| CCOc1ccc(C(=O)CC(SCc2ccc(Br)cc2)C(=O)O)cc1 (stereo not drawn) | PLCD1 | ligand displacement |  | FP |  | Ki | > 1000 µM |
| COc1cc2c3c(c1OC)-c1c(OC)ccc(N4CCOCC4)c1CC3N(C)CC2 (stereo not drawn) | HTR2C | cell-free assay |  | radioligand |  | Ki | 2.71 µM |
| COCc1n[nH]c(N)c1-c1ccc(Cl)cc1 | CSNK1D | binding |  | SPR |  | Kd | > 50 µM |
| Cc1n[nH]c2ccc3nc(-c4ccc(C(=O)N(C)CCN(C)C)cc4)c4c(c3c12)CCC(F)(F)C4 | FLT3 ITD | enzyme activity | inhibitor |  |  | IC50 | > 1 µM |
| CCCNC(=O)c1ccc2c3c1C(CC(F)(F)F)CN3CCNC2 (racemic) | 5-hydroxytryptamine receptor 2B (HTR2B, Homo sapiens, UniProt P41595) | ligand displacement |  | radioligand | cell membranes | Ki | 2.25 µM |
| COc1cc2c3c(c1OC)-c1c(OC)ccc(Br)c1CC3N(C)CC2 (stereo not drawn) | HTR2C | cell-free assay |  | radioligand |  | Ki | 2.2 µM |
| CN(C)CCNC(=O)c1ccc(-c2nc3ccc4[nH]ncc4c3c3c2CCCCC3)c(F)c1 | FLT3 | enzyme activity | inhibitor |  |  | IC50 | 0.053 µM |
| COc1cc2c3c(c1OC)-c1c(OC)ccc(O)c1CC3N(C)CC2 (stereo not drawn) | HTR2C | cell-free assay |  | radioligand |  | Ki | 4.3 µM |
| CN(C)CCNC(=O)c1ccc(-c2nc3ccc4[nH]ncc4c3c3c2CCCC3)cc1 | FLT3 ITD | enzyme activity | inhibitor |  |  | IC50 | 0.086 µM |
| CCOc1ccc(C(=O)CC(SCc2ccc(Cl)cc2)C(=O)O)cc1 (stereo not drawn) | PLCD1 | ligand displacement |  | FP |  | Ki | 780 µM |
| CNc1cncc(Cl)n1 | CSNK1D | binding |  | SPR |  | Kd | > 50 µM |
| Cc1n[nH]c2ccc3nc(-c4ccc(C(=O)NCCN(C)C)cc4)c4c(c3c12)CCCC4 | FLT3 F691L | enzyme activity | inhibitor |  |  | IC50 | 0.053 µM |
| O=C(NC1CCCCC1)C(=O)c1c[nH]c2ccccc12 | CSNK1D | binding |  | SPR |  | Kd | 5.7 µM |
| CCOc1ccc(C(=O)CC(SCc2ccc(Cl)cc2)C(=O)OC)cc1 (stereo not drawn) | PLCD1 | ligand displacement |  | FP |  | Ki | > 1000 µM |
| Cc1n[nH]c2ccc3nc(-c4ccc(C(=O)NCCN(C)C)cc4)c4c(c3c12)CCCCC4 | FLT3 | enzyme activity | inhibitor |  |  | IC50 | 0.099 µM |
| CCOc1ccc(C(=O)CC(SCc2ccc(F)cc2)C(=O)O)cc1 (stereo not drawn) | PLCD1 | ligand displacement |  | FP |  | Ki | > 1000 µM |
| O=c1[nH]c(N2CCCC2)nc2ccccc12 | CSNK1D | binding |  | SPR |  | Kd | 43.8 µM |
| CCOc1ccc(C(=O)CC(SCc2cccc(Br)c2)C(=O)O)cc1 (stereo not drawn) | PLCD1 | ligand displacement |  | FP |  | Ki | 630 µM |
| O=C(O)c1cc(-c2ccc(-c3ccc(Cl)s3)cc2)c2ccc(-c3ccc(C(F)(F)F)cc3)cc2c1 | HTR2C | cell-free assay |  | radioligand |  | Ki | 0.91 µM |
